Laboratory results reported in ChEMBL document CHEMBL3797186, “Single Residue Substitutions That Confer Voltage-Gated Sodium Ion Channel Subtype Selectivity in the NaV1.7 Inhibitory Peptide GpTx-1” (J Med Chem, 2016).
Positions of bridges follow the written chain, without caps; N, C: chain ends. Residues, ends and D or L forms follow the SMILES beside them.

Target: Sodium channel protein type 5 subunit alpha (Homo sapiens, UniProt Q14524)
Experiment: Inhibition of human Nav1.5 expressed in HEK293 cells assessed as inward peak current by ion-works quattro patch clamp electrophysiology method
Type: cell-based
Method in brief: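 Stable HEK293 line expressing human NaV1.5, recorded by population patch clamp on the IonWorks Quattro.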

Chain of Sodium channel protein type 5 subunit alpha (Q14524 whole entry): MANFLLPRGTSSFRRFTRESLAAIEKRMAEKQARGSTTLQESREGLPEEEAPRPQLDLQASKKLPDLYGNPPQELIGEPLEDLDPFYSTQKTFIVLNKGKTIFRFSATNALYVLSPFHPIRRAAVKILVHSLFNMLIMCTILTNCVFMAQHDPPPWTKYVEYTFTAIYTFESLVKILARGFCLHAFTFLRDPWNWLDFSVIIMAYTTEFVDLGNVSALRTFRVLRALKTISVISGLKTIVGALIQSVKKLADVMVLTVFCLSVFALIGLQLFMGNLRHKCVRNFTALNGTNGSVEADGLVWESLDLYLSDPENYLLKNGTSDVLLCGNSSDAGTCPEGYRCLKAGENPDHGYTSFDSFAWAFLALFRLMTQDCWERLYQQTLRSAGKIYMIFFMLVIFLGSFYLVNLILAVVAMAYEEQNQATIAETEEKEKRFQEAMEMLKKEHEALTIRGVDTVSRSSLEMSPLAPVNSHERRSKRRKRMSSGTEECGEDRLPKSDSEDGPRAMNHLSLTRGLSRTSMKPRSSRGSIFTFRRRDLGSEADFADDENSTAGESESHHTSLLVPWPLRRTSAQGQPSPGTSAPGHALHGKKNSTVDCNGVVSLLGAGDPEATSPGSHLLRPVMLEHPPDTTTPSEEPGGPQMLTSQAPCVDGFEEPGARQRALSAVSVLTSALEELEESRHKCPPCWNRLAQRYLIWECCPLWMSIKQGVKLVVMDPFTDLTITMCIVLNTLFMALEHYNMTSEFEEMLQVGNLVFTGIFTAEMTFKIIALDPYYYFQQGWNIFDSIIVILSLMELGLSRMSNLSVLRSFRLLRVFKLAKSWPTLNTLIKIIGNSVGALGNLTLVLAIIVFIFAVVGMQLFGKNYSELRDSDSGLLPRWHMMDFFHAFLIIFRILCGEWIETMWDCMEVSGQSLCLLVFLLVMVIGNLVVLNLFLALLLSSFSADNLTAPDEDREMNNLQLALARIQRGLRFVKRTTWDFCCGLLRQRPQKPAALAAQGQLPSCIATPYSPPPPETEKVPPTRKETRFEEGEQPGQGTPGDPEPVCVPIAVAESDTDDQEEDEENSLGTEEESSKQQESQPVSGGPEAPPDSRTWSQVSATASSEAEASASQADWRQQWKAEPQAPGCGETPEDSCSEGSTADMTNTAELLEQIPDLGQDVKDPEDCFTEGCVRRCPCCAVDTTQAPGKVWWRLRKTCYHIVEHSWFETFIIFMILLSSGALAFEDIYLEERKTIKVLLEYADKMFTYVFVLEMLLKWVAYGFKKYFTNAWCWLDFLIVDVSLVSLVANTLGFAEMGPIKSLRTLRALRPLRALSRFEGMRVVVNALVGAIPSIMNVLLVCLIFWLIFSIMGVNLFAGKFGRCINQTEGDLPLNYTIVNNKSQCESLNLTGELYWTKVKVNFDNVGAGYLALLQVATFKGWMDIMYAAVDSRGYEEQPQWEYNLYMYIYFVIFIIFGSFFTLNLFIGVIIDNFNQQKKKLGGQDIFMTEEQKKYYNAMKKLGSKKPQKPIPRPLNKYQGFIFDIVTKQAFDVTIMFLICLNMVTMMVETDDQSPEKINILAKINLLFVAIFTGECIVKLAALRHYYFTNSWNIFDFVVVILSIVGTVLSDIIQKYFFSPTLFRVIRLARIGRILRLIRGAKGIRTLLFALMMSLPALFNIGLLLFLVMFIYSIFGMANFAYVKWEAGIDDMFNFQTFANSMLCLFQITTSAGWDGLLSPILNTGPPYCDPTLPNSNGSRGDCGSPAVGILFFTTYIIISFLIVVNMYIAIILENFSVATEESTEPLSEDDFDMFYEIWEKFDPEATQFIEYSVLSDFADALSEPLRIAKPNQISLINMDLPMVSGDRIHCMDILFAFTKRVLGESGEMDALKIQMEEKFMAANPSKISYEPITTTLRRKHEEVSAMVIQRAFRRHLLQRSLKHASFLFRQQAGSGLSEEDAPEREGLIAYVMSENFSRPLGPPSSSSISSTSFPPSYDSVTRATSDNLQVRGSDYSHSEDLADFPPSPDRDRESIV

CC[C@H](C)[C@@H]1NC(=O)[C@@H]2CSSC[C@@H]3NC(=O)[C@H](C(C)C)NC(=O)[C@H](CC(C)C)NC(=O)[C@H](CC(N)=O)NC(=O)[C@@H]4CCCN4C(=O)[C@H](CCCNC(=N)N)NC(=O)[C@H](CSSC[C@H](NC(=O)[C@@H](N)CC(=O)O)C(=O)N[C@@H](CC(C)C)C(=O)NCC(=O)N[C@@H](Cc4ccccc4)C(=O)N[C@@H](CCSC)C(=O)N[C@@H](CCCNC(=N)N)C(=O)N[C@@H](CCCCN)C(=O)N2)NC(=O)[C@H](CSSC[C@@H](C(=O)N[C@@H](CCCCN)C(=O)N[C@@H](Cc2ccc(O)cc2)C(=O)N[C@H](C(=O)N[C@@H](Cc2ccccc2)C(=O)N[C@@H](CCC(=O)O)C(N)=O)C(C)C)NC(=O)[C@H](Cc2c[nH]c4ccccc24)NC(=O)[C@H](CCCCN)NC(=O)[C@H](Cc2c[nH]cn2)NC(=O)[C@H]([C@@H](C)O)NC(=O)[C@H](CCCNC(=N)N)NC(=O)[C@H](CO)NC3=O)NC(=O)[C@H](CCCCN)NC(=O)[C@H](CC(=O)O)NC(=O)[C@H](CC(N)=O)NC(=O)[C@H](CC(=O)O)NC(=O)[C@@H]2CCCN2C1=O was tested, and the IC50 was greater than 5 µM.
For CSCC[C@@H]1NC(=O)[C@H](Cc2ccccc2)NC(=O)CNC(=O)[C@H](CC(C)C)NC(=O)[C@@H](NC(=O)[C@@H](N)CC(=O)O)CSSC[C@@H]2NC(=O)[C@@H]3CSSC[C@@H](C(=O)N[C@@H](CCCCN)C(=O)N[C@@H](Cc4ccc(O)cc4)C(=O)N[C@H](C(=O)N[C@@H](Cc4ccccc4)C(N)=O)C(C)C)NC(=O)[C@H](Cc4c[nH]c5ccccc45)NC(=O)[C@H](CCCCN)NC(=O)[C@H](Cc4cnc[nH]4)NC(=O)[C@H]([C@@H](C)O)NC(=O)[C@H](CCCNC(=N)N)NC(=O)[C@H](CO)NC(=O)[C@H](CSSC[C@H](NC(=O)[C@H](CCCCN)NC(=O)[C@H](CCCNC(=N)N)NC1=O)C(=O)N[C@@H](Cc1ccccn1)C(=O)N1CCC[C@H]1C(=O)N[C@@H](CC(=O)O)C(=O)N[C@@H](CC(N)=O)C(=O)N[C@@H](CC(=O)O)C(=O)N[C@@H](CCCCN)C(=O)N3)NC(=O)[C@H](C(C)C)NC(=O)[C@H](CC(C)C)NC(=O)[C@H](CC(N)=O)NC(=O)[C@@H]1CCCN1C(=O)[C@H](CCCNC(=N)N)NC2=O, the IC50 was greater than 5 µM.
In the case of CC[C@H](C)[C@@H]1NC(=O)[C@@H]2CSSC[C@@H]3NC(=O)[C@H](C(C)C)NC(=O)[C@H](CC(C)C)NC(=O)[C@H](CC(N)=O)NC(=O)[C@@H]4CCCN4C(=O)[C@H](CCCNC(=N)N)NC(=O)[C@H](CSSC[C@H](NC(=O)[C@@H](N)CC(=O)O)C(=O)N[C@@H](CC(C)C)C(=O)NCC(=O)N[C@@H](Cc4ccccc4)C(=O)N[C@@H](CCSC)C(=O)N[C@@H](CCCNC(=N)N)C(=O)N[C@@H](CCCCN)C(=O)N2)NC(=O)[C@H](CSSC[C@@H](C(=O)N[C@@H](CCCCN)C(=O)N[C@@H](Cc2ccc(O)cc2)C(=O)N[C@H](C(=O)N[C@@H](Cc2ccccc2)C(N)=O)C(C)C)NC(=O)[C@H](Cc2c[nH]c4ccccc24)NC(=O)[C@H](CCCCN)NC(=O)[C@H](CCCCN)NC(=O)[C@H]([C@@H](C)O)NC(=O)[C@H](CCCNC(=N)N)NC(=O)[C@H](CO)NC3=O)NC(=O)[C@H](CCCCN)NC(=O)[C@H](CC(=O)O)NC(=O)[C@H](CC(N)=O)NC(=O)[C@H](CC(=O)O)NC(=O)[C@@H]2CCCN2C1=O (H-DCLGFMRKCIPDNDKCCRPNLVCSRTKKWCKYVF-NH2; disulfide 2-17, 9-23, 16-30), the IC50 is reported as greater than 5 µM.
In the case of CC[C@H](C)[C@@H]1NC(=O)[C@@H]2CSSC[C@@H]3NC(=O)[C@H](C(C)C)NC(=O)[C@H](CC(C)C)NC(=O)[C@H](CC(N)=O)NC(=O)[C@@H]4CCCN4C(=O)[C@H](CCCNC(=N)N)NC(=O)[C@H](CSSC[C@H](NC(=O)[C@@H](N)CC(=O)O)C(=O)N[C@@H](CC(C)C)C(=O)NCC(=O)N[C@@H](Cc4ccccc4)C(=O)N[C@@H](CCSC)C(=O)N[C@@H](CCCNC(=N)N)C(=O)N[C@@H](CCCCN)C(=O)N2)NC(=O)[C@H](CSSC[C@@H](C(=O)N[C@@H](CCCCN)C(=O)N[C@@H](Cc2ccc(O)cc2)C(=O)N[C@H](C(=O)N[C@@H](Cc2ccccc2)C(N)=O)C(C)C)NC(=O)[C@H](Cc2c[nH]c4ccccc24)NC(=O)[C@H](CCCCN)NC(=O)[C@H](Cc2c[nH]c4ccccc24)NC(=O)[C@H]([C@@H](C)O)NC(=O)[C@H](CCCNC(=N)N)NC(=O)[C@H](CO)NC3=O)NC(=O)[C@H](CCCCN)NC(=O)[C@H](CC(=O)O)NC(=O)[C@H](CC(N)=O)NC(=O)[C@H](CC(=O)O)NC(=O)[C@@H]2CCCN2C1=O (H-DCLGFMRKCIPDNDKCCRPNLVCSRTWKWCKYVF-NH2; disulfide 2-17, 9-23, 16-30), the IC50 is reported as greater than 5 µM.
In the case of CC[C@H](C)[C@@H]1NC(=O)[C@@H]2CSSC[C@@H]3NC(=O)[C@H](C(C)C)NC(=O)[C@H](CC(C)C)NC(=O)[C@H](CC(N)=O)NC(=O)[C@@H]4CCCN4C(=O)[C@H](CCCNC(=N)N)NC(=O)[C@H](CSSC[C@H](NC(=O)[C@@H](N)CC(=O)O)C(=O)N[C@@H](CCCNC(=N)N)C(=O)NCC(=O)N[C@@H](Cc4ccccc4)C(=O)N[C@@H](CCSC)C(=O)N[C@@H](CCCNC(=N)N)C(=O)N[C@@H](CCCCN)C(=O)N2)NC(=O)[C@H](CSSC[C@@H](C(=O)N[C@@H](CCCCN)C(=O)N[C@@H](Cc2ccc(O)cc2)C(=O)N[C@H](C(=O)N[C@@H](Cc2ccccc2)C(N)=O)C(C)C)NC(=O)[C@H](Cc2c[nH]c4ccccc24)NC(=O)[C@H](CCCCN)NC(=O)[C@H](Cc2cnc[nH]2)NC(=O)[C@H]([C@@H](C)O)NC(=O)[C@H](CCCNC(=N)N)NC(=O)[C@H](CO)NC3=O)NC(=O)[C@H](CCCCN)NC(=O)[C@H](CC(=O)O)NC(=O)[C@H](CC(N)=O)NC(=O)[C@H](CC(=O)O)NC(=O)[C@@H]2CCCN2C1=O (H-DCRGFMRKCIPDNDKCCRPNLVCSRTHKWCKYVF-NH2; disulfide 2-17, 9-23, 16-30), the IC50 is reported as greater than 5 µM.
CC[C@H](C)[C@@H]1NC(=O)[C@@H]2CSSC[C@@H]3NC(=O)[C@H](C(C)C)NC(=O)[C@H](CC(C)C)NC(=O)[C@H](CC(N)=O)NC(=O)[C@@H]4CCCN4C(=O)[C@H](CCCNC(=N)N)NC(=O)[C@H](CSSC[C@H](NC(=O)[C@@H](N)CCCNC(=N)N)C(=O)N[C@@H](CC(C)C)C(=O)NCC(=O)N[C@@H](Cc4ccccc4)C(=O)N[C@@H](CCSC)C(=O)N[C@@H](CCCNC(=N)N)C(=O)N[C@@H](CCCCN)C(=O)N2)NC(=O)[C@H](CSSC[C@@H](C(=O)N[C@@H](CCCCN)C(=O)N[C@@H](Cc2ccc(O)cc2)C(=O)N[C@H](C(=O)N[C@@H](Cc2ccccc2)C(N)=O)C(C)C)NC(=O)[C@H](Cc2c[nH]c4ccccc24)NC(=O)[C@H](CCCCN)NC(=O)[C@H](Cc2cnc[nH]2)NC(=O)[C@H]([C@@H](C)O)NC(=O)[C@H](CCCNC(=N)N)NC(=O)[C@H](CO)NC3=O)NC(=O)[C@H](CCCCN)NC(=O)[C@H](CC(=O)O)NC(=O)[C@H](CC(N)=O)NC(=O)[C@H](CC(=O)O)NC(=O)[C@@H]2CCCN2C1=O (H-RCLGFMRKCIPDNDKCCRPNLVCSRTHKWCKYVF-NH2; disulfide 2-17, 9-23, 16-30) gave an IC50 greater than 5 µM.
